Screens from PubChem.
OX1R antag-1 = OX1R (human) antagonism; O43613; hit rate 1.8% among 330,000; OX1R-expressing cells, FRET antagonist read-out; inhibition, % at 6.6 µM; in the data active = inhibition mostly above about 38%, no sharp cut-off; inactive = mostly below about 40%
GPR7 antagonist = antagonists of human GPR7 (neuropeptides B/W receptor 1). P48145. GPR7-expressing cells, fluorescence antagonist assay. inhibition, % at 4.4 µM. hit rate 1.1% among 290,000; in the data active = inhibition above about 16%, passing the limit was not always enough;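 also: cells stimulated with the agonist NPW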
Target sequence (P48145 whole entry, looked up): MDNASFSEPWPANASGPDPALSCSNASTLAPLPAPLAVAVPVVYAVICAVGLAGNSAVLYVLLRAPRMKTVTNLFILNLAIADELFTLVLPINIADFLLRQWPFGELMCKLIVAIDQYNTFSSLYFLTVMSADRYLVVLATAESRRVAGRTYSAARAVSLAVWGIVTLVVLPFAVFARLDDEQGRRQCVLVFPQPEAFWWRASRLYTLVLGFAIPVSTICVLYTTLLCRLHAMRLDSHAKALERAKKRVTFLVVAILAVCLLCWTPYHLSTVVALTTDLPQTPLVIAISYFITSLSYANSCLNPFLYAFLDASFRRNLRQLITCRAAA
TRPML3 ag = agonists of human TRPML3 channel; HEK293 TRPML3-YFP, Fluo-8 calcium fluorescence; 100% = the carbachol control signal; activation, % at 3 µM; Q8TDD5; hit rate 0.29% among 220,000;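 active = activation above its plate's cutoff, the mean activation of the plate's test wells plus 3 SD, cut at about 12% in these data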
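Test system: HEK293 cells stably carrying human TRPML3-YFP; Doses: single dose, 3 µM final nominal compound, 0.3% DMSO final; Schedule: dye loading 1 h 37 °C then 30 min ambient, 125 s read; Technique: Fluo-8 calcium fluorescence; Benchmarks: high control carbachol 87 µM, low control DMSO.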
CHO parental Ca = counter-screen: ATP calcium response change in parental CHO cells. inhibition, % at 5.6 µM. AID 463079. parental CHO-K1, ATP-induced calcium, Fluo-8 fluorescence. hit rate 0.63% among 330,000;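 active = inhibition above that plate's mean sample inhibition plus 3 SD, cut at about 26% in these data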
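Test system: parental CHO cells; detection: calcium-sensitive Fluo-8 fluorescence; evaluation: percent inhibition of calcium signal; also added: ATP as calcium-mobilizing challenge; repeats: one well per compound; control set: ATP-challenged DMSO wells low, unchallenged DMSO wells high; compound: single nominal dose of 5.6 µM per compound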
TRPN1 ag = zebrafish TRPN1 (NompC) channel agonism | HEK293 zebrafish TRPN1-YFP, Fluo-8 calcium fluorescence; 100% = response to 87 µM carbachol | activation, % at 3 µM | hit rate 0.18% among 220,000;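 active = activation above its plate's cutoff, the mean activation of test wells on that plate plus 3 SD, cut at about 19% in these data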
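Material: zebrafish TRPN1-YFP in HEK293 cells; Doses: single test compound dose, 3 µM nominal, 0.3% DMSO; Timing: dye loading 1 h at 37 °C, then 30 min room temperature; Technique: intracellular calcium fluorescence with Fluo-8; Benchmarks: high carbachol 87 µM, low DMSO alone.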
OX1R antag-2 = human HCRTR1 antagonism | O43613 | CHO/OX1R cells, Fluo-8 calcium fluorescence, orexin A | inhibition, % at 5 µM | hit rate 0.43% among 330,000;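 active = inhibition above its plate's threshold, mean inhibition of all tested compounds on the plate plus 3 SD, cut at about 37% in these data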
OX1R HTRF confirm = confirmation of human orexin 1 receptor antagonists, HTRF format; inhibition, % at 6.6 µM; hit rate 49% among 1,800; AID 492964; shares compounds with OX1R antag-1; OX1R-expressing cells, HTRF antagonist assay; in the data active = inhibition above about 55%;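 also: CHO cells expressing OX1R stimulated with orexin A at about EC80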
CHO-K1 HTRF = signal in parental CHO-K1 cells, OX1R antagonist counter-screen. shares compounds with OX1R antag-1. hit rate 48% among 1,800. inhibition, % at 6.6 µM. HTRF counterscreen; in the data active = inhibition above about 17%
Hits are given with their value; 0 = inactive; - = not tested or not shown; + = active, no number. Shown are actives, neighbours in structure and some others; about 3.2% of the full set was active somewhere.

SMILES	OX1R antag-1	GPR7 antagonist	TRPML3 ag	CHO parental Ca	TRPN1 ag	OX1R antag-2	OX1R HTRF confirm	CHO-K1 HTRF
CN(CCO)c1ccc([N+](=O)[O-])cc1C(=O)O	80	0	0	0	0	0	0	25
Cc1ncc([N+](=O)[O-])n1CC(=O)Nc1ccc(F)cc1	0	0	-	0	-	0	-	-
Cc1nc2ccccc2c2oc(C(=O)Nc3ccc4c(c3)OCCO4)cc12	95	0	0	0	0	0	89	0
CCCCN(Cc1nc2ccccc2c(=O)[nH]1)C(=O)COc1ccc(F)cc1Cl	0	-	-	0	-	0	-	-
O=C(NN(c1ccccc1)c1ccccc1)c1ccc([N+](=O)[O-])o1	0	0	0	0	0	0	-	-
Cn1ccnc1SCCNC(=O)CCc1nnc(CCc2ccccc2)o1	0	0	0	0	0	0	-	-
CC1(C)C2CC=C(/C=N/NC(=O)c3ccccc3Br)C1C2 (stereo unspecified)	0	0	0	0	0	0	-	-
COCCn1c(=N)c(C(=O)NCc2ccco2)cc2c(=O)n3ccccc3nc21	167	0	0	0	0	0	0	72
Cc1cc(C)nc(NC(=O)c2cc([N+](=O)[O-])cc([N+](=O)[O-])c2)n1	111	0	0	0	0	0	0	68
COc1ccc(-c2cc(C3CCN(c4cc(Cl)nc(N)n4)CC3)[nH]n2)cc1	0	0	0	0	0	0	-	-
C#CC(C)(CC)NC(=O)c1cc2nc(C3CC3)cc(C(F)(F)F)n2n1 (stereo unspecified)	0	0	0	0	0	0	-	-
COc1cc(C(=O)NCC(C)(C)CNC(=O)c2cc(OC)c(OC)c(OC)c2)cc(OC)c1OC	0	0	-	0	-	0	-	-
c1ccc(CN2CCN(C3CCCSc4ccccc43)CC2)cc1 (stereo unspecified)	87	-	-	0	-	0	79	0
COc1ccc(NC(=O)c2ccc(NCC3CCCO3)c([N+](=O)[O-])c2)cc1 (stereo unspecified)	77	0	0	0	0	0	0	18
COc1cccc(NC(=O)Nc2ccc3c(c2)N(C)C(=O)CS3)c1	82	0	0	0	0	0	0	0
O=C(Nc1cccnc1)c1cnc2ccccc2n1	109	0	0	0	0	0	0	45
COc1ccc(C2CCN(Cc3cccnc3)CC2O)cc1 (stereo unspecified)	96	0	0	0	0	0	0	0
CCN(CC)C(=O)CSc1nnc2nnc3cc(Cl)ccc3n12	108	0	0	0	0	0	70	126
c1ccc(-c2nc(-c3cccnc3)n[nH]2)cc1	0	0	0	0	0	0	-	-
N#Cc1cc2c(=O)n3ccccc3nc2n(Cc2ccco2)c1=NC(=O)c1ccco1	77	0	0	0	0	0	0	42
Cc1ccc2nc3ccc(N4CCN(C)CC4)nn3c(=O)c2c1	77	0	0	0	0	0	0	25
O=C(CN1CCN(c2ccccn2)CC1)Nc1ccc(F)cc1F	0	0	-	0	-	0	-	-
CC(/C=C/c1cccc([N+](=O)[O-])c1)=N/NC(=O)c1cccnc1	0	0	0	0	0	0	-	-
COc1ccc2nc3sc(C(=O)N4CCN(C)CC4)cc3cc2c1	110	0	0	0	0	0	0	27
Cc1csc(=NC(=O)c2ccccc2)n1C	0	0	0	0	0	0	-	-
SMILES	OX1R antag-1	GPR7 antagonist	TRPML3 ag	CHO parental Ca	TRPN1 ag	OX1R antag-2	OX1R HTRF confirm	CHO-K1 HTRF
O=C(Nc1ncccn1)c1cc([N+](=O)[O-])cc([N+](=O)[O-])c1	107	0	0	0	0	0	58	72
CN(C(=O)CSc1nc2ccc([N+](=O)[O-])cc2s1)C1CCS(=O)(=O)C1 (stereo unspecified)	83	0	0	0	0	0	70	40
Cc1cc(Cn2nnnc2-c2ccncc2)cc(C)c1O	0	0	-	0	-	0	-	-
C/C(=N\NC(=O)CSCc1ccccc1Cl)c1cc(O)ccc1O	0	0	0	0	0	0	-	-
OC(CNCCc1ccc(Cl)cc1)COc1ccc2ccccc2c1 (stereo unspecified)	-	0	0	-	0	-	-	-
Nc1ccc2c(c1)C(=O)C(=O)c1ccccc1-2	+	0	0	0	0	0	83	41
CN1C2=CC=CC=CC2=[N+](C)C12C([N+](=O)[O-])=CC(=[N+]([O-])[O-])C=C2[N+](=O)[O-] (stereo unspecified)	0	0	0	0	0	0	-	-
Cc1ccc(-n2ccn(CC(=O)NCCc3ccccc3)c(=O)c2=O)cc1C	0	0	-	0	-	0	-	-
O=C(c1cc([N+](=O)[O-])cc([N+](=O)[O-])c1)N(c1ccccn1)c1ccccn1	103	0	0	0	0	0	0	72
O=C(Nc1cc(F)cc(F)c1)c1ccc(NCCCN2CCCCCC2)c([N+](=O)[O-])c1	86	0	0	0	0	0	0	39
COCCNC(=O)CCc1c(C)nc2c(c(C)nn2-c2ccc(C)cc2)c1C	0	0	-	0	-	0	-	-
COc1ccc2nc3sc(C(=O)NCCCN4CCc5ccccc5C4)cc3cc2c1	80	0	0	0	0	0	0	20
COc1ccc(CNC(=O)CN2CCC(NC(=O)c3ccc(OC)cc3)CC2)cc1	-	0	-	-	-	-	-	-
COC(=O)Cn1c(=N)n(CCN2CCCCC2)c2ccccc21	96	0	0	0	0	0	0	0
COCCNC(=O)C(c1ccc(F)cc1)N(Cc1ccccc1)C(=O)CCC(=O)Nc1nccs1 (stereo unspecified)	78	0	-	0	-	0	80	0
CCCN1CCN(c2nc(-c3cccs3)nc3ccccc23)CC1	0	0	0	0	0	0	-	-
Cc1cc(C)c(S(=O)(=O)c2ccccc2C)c(Cl)n1	0	0	0	0	0	0	-	-
O=C1c2cc([N+](=O)[O-])cc3cc([N+](=O)[O-])cc(c23)C(=O)N1c1ccccn1	82	0	0	0	0	0	73	114
O=C(CSc1nc2ccccc2c(=O)n1NC(=O)Cc1ccccc1)NCc1ccco1	0	0	0	0	0	0	-	-
CC(C)C[C@H]1CN=C(Nc2ccccc2)N1CCC1CCCC1	0	0	-	0	-	0	-	-
O=C(NCCO)c1ccc2c3n(nc2c1)-c1ccc(Cl)cc1CO3	0	-	-	0	-	0	-	-
NC1=NC(=O)/C(=C\c2ccc(O)c([N+](=O)[O-])c2)S1	90	0	0	0	0	0	69	58
CC(=O)c1nnn(-c2ccc([N+](=O)[O-])cc2)c1C	123	0	0	0	0	0	0	59
O=C(CN1C(=O)S/C(=C/c2ccc(N3CCOCC3)cc2)C1=O)N1CCOCC1	85	0	0	0	0	0	0	47
